# Active and inactive are the calls of the source. The calls are words filed in the database; no cut-off is given here.
# Key:
# Staphylococcus aureus [1] = assay: Antibacterial activity against methicillin-sensitive Staphylococcus aureus isolate 2 planktonic cells after 24 hrs by microdilution assay; assay type: functional; settings: isolate 2, 24 h
# In short: (§1)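 Planktonic cells at 1 × 10^5 CFU/mL were exposed to compound, and A580 was read at 0 h and after 24 h at 37 °C with shaking. Controls were medium plus microbes, with 1% (v/v) DMSO where the solvent was used. Relative cell number was calculated against the control. Results were confirmed by subculture in fresh medium (48 h, 37 °C) and plating. Conjugate concentrations were expressed as parent-antibiotic equivalents.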
# Staphylococcus aureus [2] = assay: Antibacterial activity against methicillin-sensitive Staphylococcus aureus isolate 6 planktonic cells after 24 hrs by microdilution assay; assay type: functional; settings: isolate 6, 24 h; in short: as §1
# Staphylococcus aureus [3] = assay: Antibacterial activity against methicillin-sensitive Staphylococcus aureus ATCC 6538 planktonic cells after 24 hrs by microdilution assay; assay type: functional; settings: ATCC 6538, 24 h; in short: as §1
# Hydroxyapatite = assay: Binding affinity to Hydroxyapatite at 1.95 to 250 ug/mL up to 24 hrs by spectroscopic analysis
# In short: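 HA spherules (final 10 mg/mL) in TSB were mixed with compound (final 0.24–250 mg/L). Absorbance at 275 nm was read at 0 h and after 24 h at 37 °C with shaking, and relative compound concentration was derived by comparing the two readings.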
# Staphylococcus aureus [4] = assay: Ratio of MIC50 for methicillin-sensitive Staphylococcus aureus ATCC 6538 planktonic cells at pH 5 to MIC50 for methicillin-sensitive Staphylococcus aureus ATCC 6538 planktonic cells at pH 7.4; assay type: functional
# In short: (§2)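 Planktonic ATCC 6538 was tested by microdilution in medium adjusted to pH 5 or pH 7.4 with KOH or HCl, with pH checked by universal indicator. MIC50 was determined at each pH.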
# Staphylococcus aureus [5] = assay: Antibacterial activity against methicillin-sensitive Staphylococcus aureus ATCC 6538 planktonic cells at pH 7.4 after 24 hrs by microdilution method; assay type: functional; settings: ATCC 6538, 24 h; in short: as §2
# Staphylococcus aureus [6] = assay: Bactericidal activity against methicillin-resistant Staphylococcus aureus MR4-CIPS planktonic cells assessed as reduction in bacterial growth at 7.8 ug/ml after 2 hrs by time kill assay; assay type: functional
# In short: (§3)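 Time-kill per CLSI on planktonic cultures, set up as the microdilution assay: 1 × 10^5 CFU/mL, 37 °C with shaking. A580 is read at 0, 1, 2, 4, 8, 16 and 24 h, and growth is expressed relative to untreated medium + microbes control. Concentrations are parent-antibiotic equivalents.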
# Staphylococcus aureus [7] = assay: Bactericidal activity against methicillin-resistant Staphylococcus aureus MR4-CIPS planktonic cells assessed as reduction in bacterial growth at 7.8 ug/ml after 24 hrs by time kill assay relative to control; assay type: functional; parameters: scale not given: the % may be the effect or the level left; in short: as §3
# Pseudomonas aeruginosa [8] = assay: Bactericidal activity against Pseudomonas aeruginosa ATCC 15442 biofilm using polystyrene as substrate assessed as reduction in colony forming units at 0.24 to 125 ug/ml after 24 hrs; assay type: functional
# In short: (§4)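 Biofilms were started from a 1 McFarland suspension, allowed to adhere 4 h at 37 °C on HA discs or polystyrene well bottoms, then rinsed. They were exposed 24 h at 37 °C to TSB containing 0.24–125 mg/L compound. Cells were detached in 0.5% saponin by 1 min vortexing, serially diluted and plated on Columbia (S. aureus) or MacConkey (P. aeruginosa) agar, 37 °C, 24 h. Read-out was mean CFU/mm² ± SEM; HA area was measured by X-ray tomography.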
# Staphylococcus aureus [9] = assay: Bactericidal activity against Staphylococcus aureus ATCC 6538 biofilm using hydroxyapatite as substrate assessed as reduction in colony forming units after 24 hrs; assay type: functional; in short: as §4
# Pseudomonas aeruginosa [10] = assay: Bactericidal activity against Pseudomonas aeruginosa ATCC 15442 biofilm using hydroxyapatite as substrate assessed as reduction in colony forming units at 50 ug/ml at pH 4.8 to 7.4 after 24 hrs; assay type: functional
# Staphylococcus aureus [11] = assay: Antibiofilm activity against Staphylococcus aureus ATCC 6538 assessed as reduction in bacterial adherence to HA at 0.24 to 7.8 ug/ml pretreated with HA for 24 hrs followed by organism inoculation measured after 24 hrs; assay type: functional
# In short: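 HA spherules (final 10 mg/mL) in TSB were preincubated 24 h at 37 °C with shaking with compound (final 0.12–250 mg/L), then pelleted and the supernatant discarded. They were inoculated with 1 mL S. aureus at 10^5 CFU/mL. A580 was read at 0 and 24 h (37 °C, shaking) against controls without spherules and spherules without compound; spherules were also plated for CFU.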
# Staphylococcus aureus [12] = assay: Antibiofilm activity against Staphylococcus aureus ATCC 6538 assessed as CFU counts at 25 ug/mL pretreated with HA for 24 hrs followed by organism inoculation measured after 24 hrs (reference value: 4.5 x 10^10CFU); assay type: functional
# In short: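 HA discs were soaked 24 h at 37 °C in 2 mL compound solution, with DMSO or phosphate-buffer controls, then rinsed 3× with sterile water. Discs were inoculated with 2 mL of 0.5 McFarland S. aureus ATCC 6538 for biofilm formation. Biofilm CFU were counted after 24 h growth.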
# [13] = tested on: Aggregatibacter actinomycetemcomitans; assay: Antibiofilm activity against Aggregatibacter actinomycetemcomitans D7S-5 using hydroxyapatite as substrate at >15 ug/mL after 24 hrs; assay type: functional
# Rattus norvegicus = assay: Toxicity in jawbone peri-implant osteomyelitis Sprague-Dawley rat model infected with Aggregatibacter actinomycetemcomitans assessed as signs of gross tolerability issue at 0.1 to 10 mg/kg, ip single dose measured after 1 week post pharmacotherapy; assay type: organism-based; settings: in vivo, 168 h
# In short: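 Rats carried two *Aa* (D7S-1) biofilm-coated miniature titanium implants (10^9 CFU) in the palatal bone, one on each side. Dosing began one week after surgery: a single intraperitoneal injection under anesthesia, in sterile physiological saline, with 2 rats per group. Injection-site reactions and gross tolerability were observed during therapy. Animals were euthanized one week after pharmacotherapy.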
# [14] = tested on: Aggregatibacter actinomycetemcomitans; assay: Antibiofilm activity against Aggregatibacter actinomycetemcomitans infected in jawbone peri-implant osteomyelitis Sprague-Dawley rat model assessed as mean CFU count/gram at 10 mg/kg, ip single dose measured after 1 week post pharmacotherapy; assay type: functional, organism-based
# In short: (§5)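 Rats carried two titanium implants each, preinoculated with A. actinomycetemcomitans D7S-1 biofilm (10^9 CFU), placed bilaterally in palatal bone. One week after surgery, randomized groups received i.p. doses in sterile saline; the negative control was endotoxin-free saline. One week after treatment, 1 cm² peri-implant tissue and bone were homogenized in 0.5% saponin, serially diluted 10-fold and spread-plated on modified TSB (37 °C, 5% CO2, 48 h). Read-out was CFU/g and mean log10 reduction; analysts were blinded.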
# [15] = tested on: Aggregatibacter actinomycetemcomitans; assay: Antibiofilm activity against Aggregatibacter actinomycetemcomitans infected in jawbone peri-implant osteomyelitis Sprague-Dawley rat model assessed as mean CFU count/gram at 0.3 mg/kg, ip administered 3 times per week measured after 1 week post pharmacotherapy; assay type: functional, organism-based; in short: as §5
# Staphylococcus aureus [16] = assay: Bactericidal activity against methicillin-susceptible Staphylococcus aureus ATCC 6538 planktonic cells assessed as reduction in bacterial growth at 15.6 ug/ml after 2 hrs by time kill assay
# Staphylococcus aureus [17] = assay: Bactericidal activity against methicillin-susceptible Staphylococcus aureus ATCC 6538 planktonic cells assessed as reduction in bacterial growth at 15.6 ug/ml after 24 hrs by time kill assay; parameters: scale not given: the % may be the effect or the level left
smiles,measurement,setting,value
O=C(O)c1cn(C2CC2)c2cc(N3CCN(C(=O)Oc4ccc(CC(P(=O)(O)O)P(=O)(O)O)cc4)CC3)c(F)cc2c1=O,MIC,Staphylococcus aureus [1],0.49 µg/mL
same,MIC,Staphylococcus aureus [2],7.8 µg/mL
same,MIC,Staphylococcus aureus [3],31.2 µg/mL
same,Activity,Hydroxyapatite,Active
same,Ratio,Staphylococcus aureus [4],0.5
same,MIC50,Staphylococcus aureus [5],15.6 µg/mL
same,MIC90,Staphylococcus aureus [5],31.2 µg/mL
same,Activity,Staphylococcus aureus [6],Active
same,Activity,Staphylococcus aureus [7],50%
same,Activity,Pseudomonas aeruginosa [8],inactive
same,MBIC50,Staphylococcus aureus [9],16 µg/mL
same,MBIC90,Staphylococcus aureus [9],100 µg/mL
same,Activity,Pseudomonas aeruginosa [10],Active
same,Activity,Staphylococcus aureus [11],Active
same,Activity,Staphylococcus aureus [12],Active
same,Activity,[13],Active
same,Activity,Rattus norvegicus,Non-Toxic
same,Activity,[14],Active
same,Activity,[15],Active
same,Activity,Staphylococcus aureus [16],Active
same,Activity,Staphylococcus aureus [17],50%
